Data reported in paper PMC5823510 (Journal of the American Chemical Society, 2018).

How the values were obtained:
[1] = target: T1, hABH2 (human AlkB Homolog 2) (Homo sapiens, UniProt Q6NS38); experiment: Enzyme selectivity screen, hABH2; type: biochemical; conditions: 20 μM
T1 sequence (Q6NS38 1-261): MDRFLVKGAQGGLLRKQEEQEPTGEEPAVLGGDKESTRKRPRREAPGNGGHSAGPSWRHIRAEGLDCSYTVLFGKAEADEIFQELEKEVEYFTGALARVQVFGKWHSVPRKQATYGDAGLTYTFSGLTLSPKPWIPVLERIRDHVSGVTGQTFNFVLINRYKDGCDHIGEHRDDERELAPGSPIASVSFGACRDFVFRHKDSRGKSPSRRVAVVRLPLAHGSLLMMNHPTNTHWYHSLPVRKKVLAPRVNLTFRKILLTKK

[2] = target: T2, hABH3 (human AlkB Homolog 3) (Homo sapiens, UniProt Q96Q83); experiment: Enzyme selectivity screen, hABH3; type: biochemical; conditions: 20 μM
T2 sequence (Q96Q83 1-286): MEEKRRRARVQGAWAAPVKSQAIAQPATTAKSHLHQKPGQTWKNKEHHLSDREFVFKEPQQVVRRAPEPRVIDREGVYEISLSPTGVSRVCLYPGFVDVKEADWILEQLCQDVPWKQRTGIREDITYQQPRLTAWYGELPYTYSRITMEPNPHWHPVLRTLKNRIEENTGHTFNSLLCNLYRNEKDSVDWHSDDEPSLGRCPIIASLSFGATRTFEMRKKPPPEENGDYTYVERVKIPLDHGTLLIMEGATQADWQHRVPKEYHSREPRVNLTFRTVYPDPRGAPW

[3] = tested on: HeLa cells; experiment: Toxicity via MTT assay, HeLa; type: cell-based, human
Outline: (§1)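 HEK293T cells (1.6×10^4/well, pre-grown 30 h) or HeLa cells (1.2×10^4/well, pre-grown 16 h) were cultured in DMEM with 10% FBS. They were exposed 24 h at 37 °C to test compound at 10 nM–100 μM, with 5% DMSO at 100 μM and 1% DMSO otherwise; medium-only and DMSO-matched controls were included. MTT was added at 0.5 mg/mL final, followed by 20 h solubilisation and absorbance reading at 550 and 650 nm.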

[4] = tested on: HEK293T cells; experiment: Toxicity via MTT assay, HEK293T; type: cell-based, human
Outline: as §1

[5] = target: NUDT16 (nucleoside diphosphate-linked moiety X-type motif 16) (Homo sapiens, UniProt Q96DE0); experiment: Enzyme selectivity screen, NUDT16; type: biochemical; conditions: 20 μM
Sequence of NUDT16 (nucleoside diphosphate-linked moiety X-type motif 16) (Q96DE0 whole entry, species assumed): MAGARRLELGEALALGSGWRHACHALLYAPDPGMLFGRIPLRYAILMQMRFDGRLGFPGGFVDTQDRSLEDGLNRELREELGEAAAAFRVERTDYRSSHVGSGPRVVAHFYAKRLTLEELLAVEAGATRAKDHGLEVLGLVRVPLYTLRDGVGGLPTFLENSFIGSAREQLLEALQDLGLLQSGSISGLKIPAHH

[6] = target: MTH1 (human MutT Homolog 1) (Homo sapiens, UniProt P36639); experiment: Enzyme selectivity screen, MTH1; type: biochemical; conditions: 20 μM
[7] = tested on: dUTPase (deoxyuridine 5′-triphosphate nucleotidohydrolase); experiment: Enzyme selectivity screen, dUTPase; type: biochemical; conditions: 20 μM
[8] = target: T3, hOGG1 (Homo sapiens, UniProt O15527); experiment: OGG1 inhibitor assay with fluorogenic OGR1 probe; type: biochemical
T3 sequence (O15527 whole entry): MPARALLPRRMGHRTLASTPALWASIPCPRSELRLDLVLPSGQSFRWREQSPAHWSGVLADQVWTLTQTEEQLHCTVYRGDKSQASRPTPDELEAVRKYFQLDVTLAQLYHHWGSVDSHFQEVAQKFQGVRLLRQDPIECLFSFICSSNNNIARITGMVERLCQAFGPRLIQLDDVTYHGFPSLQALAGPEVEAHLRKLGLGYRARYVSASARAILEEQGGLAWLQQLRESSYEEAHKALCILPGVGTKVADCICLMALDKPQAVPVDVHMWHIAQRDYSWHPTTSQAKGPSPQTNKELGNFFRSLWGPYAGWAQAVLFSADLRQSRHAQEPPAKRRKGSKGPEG

[9] = tested on: Caco-2 (clone C2BBel); experiment: CACO-2 permeability assay; type: in vitro ADME; conditions: for Papp avg: average; for Papp R1: replicate R1
[10] = target: OGG1 activity in MCF-7 cell lysates (Homo sapiens, UniProt O15527); experiment: Inhibition of OGG1 activity in MCF-7 cell lysate; type: biochemical; conditions: MCF-7 lysate, 0.5 μM, measured at 20 h
Sequence of OGG1 activity in MCF-7 cell lysates (O15527 whole entry): as above

[11] = target: T4, SMUG1 (single-strand selective monofunctional uracil DNA glycosylase) (Homo sapiens, UniProt Q53HV7); experiment: Enzyme selectivity screen, SMUG1; type: biochemical; conditions: 20 μM
T4 sequence (Q53HV7 1-270): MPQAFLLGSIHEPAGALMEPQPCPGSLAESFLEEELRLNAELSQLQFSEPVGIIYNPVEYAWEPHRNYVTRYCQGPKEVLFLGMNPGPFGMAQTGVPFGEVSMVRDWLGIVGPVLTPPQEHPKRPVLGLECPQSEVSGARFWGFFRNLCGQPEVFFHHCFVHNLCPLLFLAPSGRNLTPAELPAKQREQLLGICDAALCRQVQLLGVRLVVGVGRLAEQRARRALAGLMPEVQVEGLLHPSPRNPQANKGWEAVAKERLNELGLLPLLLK

[12] = target: Recombinant His-tagged OGG1 (Homo sapiens, UniProt O15527); experiment: Surface plasmon resonance; type: binding; conditions: Biacore 8K, 1:3 dilution series, highest concentration 4 μM
Sequence of Recombinant His-tagged OGG1 (O15527 whole entry): as the sequence (O15527 whole entry) above

[13] = target: OGG1 activity in HeLa cell lysates (Homo sapiens, UniProt O15527); experiment: Inhibition of OGG1 activity in HeLa cell lysate; type: biochemical; conditions: 0.5 μM, measured at 20 h
Sequence of OGG1 activity in HeLa cell lysates (O15527 whole entry): as the sequence (O15527 whole entry) above
Outline: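 Cells were grown 48 h to confluence in DMEM with 10% FBS. Cytoplasmic fractions came from hypotonic swelling and needle lysis; nucleoplasmic fractions from 0.42 M NaCl extraction. The two were mixed 2:1. Each reaction held 100 ng/µL total protein, 2 µM pOGR1 fluorogenic probe, 10 mM MgCl2 and test compound at 0.5 μM, and ran […] at 37 °C. Fluorescence was read at 460 nm (excitation 355 nm).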

[14] = target: OGG1 in HeLa cells (Homo sapiens, UniProt O15527); experiment: Detection of 8-OG; type: cell-based; conditions: 0.5 μM, 24 h, LC/MS-MS
Sequence of OGG1 in HeLa cells (O15527 whole entry): as the sequence (O15527 whole entry) above
Outline: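 HeLa cells were seeded at 2×10^6 per 10 cm dish in DMEM with 10% FBS and grown 12 h. They were then exposed 24 h at 37 °C to test compound at 5 or 0.5 μM, with compound-containing medium renewed every 6 h. Controls were untreated cells and H2O2 (0.5 mM) plus CrCl3 (0.3 mM). DNA (5 µg) was digested to nucleosides, and 8-oxodG was quantified by LC-MS/MS with 15N-labelled internal standards and normalised to dG.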

[15] = target: T3, hOGG1; experiment: Michaelis–Menten kinetics of hOGG1 with OGR1 probe; type: biochemical
Outline: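 Recombinant hOGG1 (100 nM) was preincubated 15 min at 37 °C in NEBuffer 4 (pH 7.9) with BSA, without or with test compound (200 nM or 2 μM). OGR1 fluorogenic substrate was added at 0.8–10 μM and fluorescence read at 460 nm (excitation 355 nm). Initial rates over 10 min gave Michaelis–Menten curves and Lineweaver–Burk plots, yielding Km and Vmax; kcat = Vmax/[enzyme].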

For `NC(=O)c1cccc(-c2ccc(S(=O)(=O)Nc3ccc4c(c3)N(C(=O)C3CC3)CCC4)cc2)c1` [Compound 41], the “activity against hABH2” value [1] was “low or negligible”, the “activity against hABH3” value [2] was “low or negligible” and the “toxicity at 10 μM” value ([3]; HeLa (one of two human cell lines), 10 μM) was “no toxicity”. For the same compound, the “cytotoxicity (MTT)” value ([3]; HeLa, 10 nM to 10 μM, 24 h) was “little or no cytotoxicity”, the “apparent toxicity (MTT)” value ([3]; HeLa, 100 μM, 24 h) was 30–50% and the “toxicity at 10 μM” value ([4]; HEK293T (one of two human cell lines), 10 μM) was “no toxicity”. For the same compound, the “cytotoxicity (MTT)” value ([4]; HEK293T, 10 nM to 10 μM, 24 h) was “little or no cytotoxicity”, the “apparent toxicity (MTT)” value ([4]; HEK293T, 100 μM, 24 h) was 30–50% and the “activity against NUDT16” value [5] was “low or negligible”. For the same compound, the “activity against MTH1” value [6] was “low or negligible”, the “activity against dUTPase” value [7] was “low or negligible” and the “Enzyme activity, % of control at 2 μM” value ([8]; 2 μM compound, initial rate (first 12 min)) was 4.8 % of control. The IC50 ([8]; OGR1 assay, initial rates method) was 59 nM, the “Enzyme activity, % of control at 200 μM (third column of Table 5)” value ([8]; head of Table 5 c4 prints 200 μM, initial rate (first 12 min)) was 39 ±2.5 % of control and the recovery ([9]; A-to-B) was 65%. For the same compound, the Papp avg ([9]; A-to-B) was 12.5 ×10⁻⁶ cm/s, the “Papp R1” value ([9]; A-to-B) was 14.2 ×10⁻⁶ cm/s and the recovery ([9]; B-to-A) was 79%. The efflux ratio ([9]; B-to-A / A-to-B) was 6.2, the Papp avg ([9]; B-to-A) was 77.4 ×10⁻⁶ cm/s and the “Papp R1” value ([9]; B-to-A) was 63.5 ×10⁻⁶ cm/s. The “inhibition of probe signal” value [10] was 95%, the “activity against SMUG1” value [11] was “low or negligible” and the “Kd (1:1 kinetic and steady-state models)” value [12] was “consistent with IC50 of the biochemical assay”. The “inhibition of probe signal” value [13] was 64%, the “increase of 8-oxodG levels in DNA relative to mock-treated controls” value [14] was 25% and the mode of inhibition ([15]; Lineweaver–Burk analysis, 200 nM and 2 μM) was “competitive inhibitor”. It also gave a kcat ([15]; with 200 nM 41) of 0.040 s⁻¹ and a kcat ([15]; with 2 μM 41) of 0.057 s⁻¹.
